Results on one compound are retold here after ChEMBL document CHEMBL1142593, “Physaloside A, an acylated sucrose ester from Physalis viscosa” (J Nat Prod, 2005).

Each structure is given as a SMILES string. pIC50: −log10 of the molar value. Some results are limits rather than exact numbers.

A short description of series [1]: Selectivity ratio of IC50 for Klebsiella pneumoniae to IC50 for Staphylococcus aureus. The format is functional.
For series [2], the system named is Staphylococcus aureus. Kind of series: Antibacterial activity against Staphylococcus aureus after 18 hrs. The format is functional, organism-based. The essentials: (§1)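 Strains first grown on Mueller-Hinton agar, then in Mueller-Hinton broth with CaCl2/MgCl2 for 18 h at 37 °C. Serial dilutions were made (K. pneumoniae and P. aeruginosa […]) and equilibrated 30 min at 37 °C. Cultures were added to the samples, shaken 18 h at 37 °C and 60% humidity, and read at OD650. Controls were no inhibitor and 50 µg/mL streptomycin.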

Series [3] deals with Klebsiella pneumoniae. Kind of series: Antibacterial activity against Klebsiella pneumoniae after 18 hrs. In kind it is functional, organism-based. The method, boiled down:
as §1

A short description of series [4]: Selectivity ratio of IC50 for human THP1 cells to IC50 for Streptococcus pneumoniae. The format is ADME, cell-based, THP-1.
The nature of series [5]: Selectivity ratio of IC50 for human THP1 cells to IC50 for Staphylococcus aureus. In kind it is ADME, cell-based, THP-1.
Series [6] deals with THP-1. The series can be described thus: Cytotoxicity against human THP1 cells after 72 hrs by WST1 assay. In kind it is cell-based. The note with it: THP-1, 72 h. The method, boiled down:
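Cells were kept in RPMI 1640 with 10% FBS, 2 mM L-glutamine, penicillin/streptomycin and 10 µM 2-mercaptoethanol at 37 °C, 5% CO2, and seeded at 2.5 × 10^4 cells/well. Samples were tested at 250 µg/mL final for 72 h. WST-1 was added for a further 1–2 h, then A450 was read. Controls were 10 µM camptothecin and 0.1% DMSO.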

The nature of series [7]: Selectivity ratio of IC50 for Pseudomonas aeruginosa to IC50 for Staphylococcus aureus. The format is functional.
Series [8] has as its system Streptococcus pneumoniae. Kind of series: Antibacterial activity against Streptococcus pneumoniae after 18 hrs. The format is functional, organism-based. The method, boiled down:
as §1

Series [9] concerns Pseudomonas aeruginosa. Kind of series: Antibacterial activity against Pseudomonas aeruginosa after 18 hrs. The format is functional, organism-based. The essentials:
as §1

With `CCCCCCCCCCCC(=O)O[C@H]1[C@@H](O[C@@]2(CO)O[C@@H](CO)[C@H](O)[C@H]2O)O[C@H](CO)[C@@H](O)[C@@H]1OC(=O)C=C(C)C` [PHYSALOSIDE A], the Ratio IC50 in series [1] and in series [7] was > 8 throughout. Moreover, the pIC50 in series [2] was 4.28; in [3] it was < 3.38; in series [6] it was < 3.10; in series [8], 4.24; in series [9], < 3.38. The selectivity ratio in [4] and in series [5] was > 10 each time.

The pIC50 is the negative decadic logarithm of the IC50, by convention in mol/L. A high value points to a small IC50.
